The source of these data is ChEMBL document CHEMBL4715819, “Bicyclic Helical Peptides as Dual Inhibitors Selective for Bcl2A1 and Mcl-1 Proteins” (J Med Chem, 2018).

In experiment [1] the target is T1, Bcl-2-related protein A1 (Homo sapiens) (UniProt Q16548).
T1 sequence (whole entry): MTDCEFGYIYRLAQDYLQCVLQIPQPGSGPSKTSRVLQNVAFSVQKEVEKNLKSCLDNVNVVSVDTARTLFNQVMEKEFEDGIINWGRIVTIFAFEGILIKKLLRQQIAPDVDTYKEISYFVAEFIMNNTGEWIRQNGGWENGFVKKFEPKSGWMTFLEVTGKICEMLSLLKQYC
Nature of the experiment: Covalent binding affinity to Bcl2A1 in human U937 cells at 0.1 to 50 uM incubated for 24 hrs by Western blot analysis. As to conditions: U-937, dose 0.1-50 µM. On the technique in general: Immunoblotting shows a protein as a band on a membrane.

Experiment [2] concerns the target Apoptosis regulator Bcl-2 (Homo sapiens) (UniProt P10415). In words: Binding affinity to human Bcl2 incubated for 2 hrs by FBid based competitive FP assay.
The target of experiment [3] is T1, Bcl-2-related protein A1 (Homo sapiens). In words: Covalent binding affinity to human Bcl2A1 assessed as Kinact/Ki ratio by FBid based FP assay.
Experiment [4] concerns the target Bcl-2-like protein 1 (Homo sapiens) (UniProt Q07817). In words: Binding affinity to human Bcl-xL incubated for 2 hrs by FBid based competitive FP assay.
Experiment [5] has as its target T2, Bcl-2-like protein 2 (Homo sapiens) (UniProt Q92843).
T2 sequence (whole entry): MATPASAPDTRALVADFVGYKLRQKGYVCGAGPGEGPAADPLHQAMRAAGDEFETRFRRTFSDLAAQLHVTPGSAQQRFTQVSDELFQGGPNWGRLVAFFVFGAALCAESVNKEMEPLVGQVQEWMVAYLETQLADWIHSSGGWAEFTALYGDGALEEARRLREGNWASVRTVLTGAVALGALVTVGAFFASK
In words: Binding affinity to human Bcl-w incubated for 2 hrs by FBid based competitive FP assay.

In experiment [6] the target is T3, Bcl-2-related protein A1 (Homo sapiens, UniProt Q16548).
T3 sequence (Q16548 whole entry): T1 sequence (whole entry)
Nature of the experiment: Covalent binding affinity to human Bcl2A1 by FBid based FP assay.

Experiment [7] concerns the target T4, Induced myeloid leukemia cell differentiation protein Mcl-1 (Homo sapiens, UniProt Q07820). Nature of the experiment: Binding affinity to human Mcl1 incubated for 2 hrs by FBid based competitive FP assay.
For experiment [8], the target named is T3, Bcl-2-related protein A1. In words: Binding affinity to human Bcl2A1 incubated for 2 hrs by FBid based competitive FP assay.
Experiment [9] addresses T1, Bcl-2-related protein A1 (Homo sapiens). In words: Covalent binding affinity to human Bcl2A1 assessed as inactivation constant by FBid based FP assay.
Experiment [10] shares this target. In words: Covalent binding affinity to human Bcl2A1 incubated for 2 hrs by in presence of trypsin by MS/MS analysis. A digest of the protocol: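 A1 at 1 μM incubated with peptide at 10 μM, 2 h, in pH 7.2 buffer. Intact conjugate mass checked by MS. The conjugate gel band was trypsin-digested and the Cys55-bearing A1 fragment with bound peptide identified by mass spectrometry.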

The target is the same in experiment [11]. In words: Covalent binding affinity to human Bcl2A1 incubated for 2 hrs by SDS-PAGE electrophoresis.
Experiment [12] deals with T4, Induced myeloid leukemia cell differentiation protein Mcl-1. Nature of the experiment: Binding affinity to human Mcl1 by FBid based FP assay.
A further experiment has as its system SK-MEL-28. Nature of the experiment: Cytotoxicity in human SK-MEL-28 cells assessed as reduction in cell viability incubated for 48 hrs by MTT assay. As to conditions: SK-MEL-28, 48 h. In kind it is functional, cell-based. Summed up:
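SK-MEL-28 cells grown in DMEM with 10% FBS and penicillin/streptomycin. Peptide applied over a concentration series for 48 h. Viability read by MTT, and IC50 taken from the dose–response.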
On the technique in general: Formazan colour is commonly taken as a measure of viable cells.

The source made the active and inactive calls. No cut-off for these calls is given here. Positions of bridges follow the written chain, without caps; N, C: chain ends. Non-standard residues stand in square brackets, D forms with d. Residues, ends and D or L forms follow the SMILES beside them. ξ: configuration not given here. *: point of attachment. S5 = C=CCCC[C@](C)(N)C(=O)O; Acryloyl = C=CC(=O)*; Propionyl = CCC(=O)*; ξDap = NCC(N)C(=O)O

T4 sequence (Q07820 whole entry): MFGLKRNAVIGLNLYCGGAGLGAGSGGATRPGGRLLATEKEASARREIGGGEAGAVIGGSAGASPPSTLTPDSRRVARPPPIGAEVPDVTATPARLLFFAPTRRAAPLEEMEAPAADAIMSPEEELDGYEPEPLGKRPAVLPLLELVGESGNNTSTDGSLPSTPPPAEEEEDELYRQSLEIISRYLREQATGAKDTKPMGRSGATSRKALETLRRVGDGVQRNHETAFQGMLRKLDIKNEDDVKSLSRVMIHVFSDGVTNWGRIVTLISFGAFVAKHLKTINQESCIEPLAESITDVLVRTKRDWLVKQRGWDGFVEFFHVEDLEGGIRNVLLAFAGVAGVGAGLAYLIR
Sequence of Bcl-2-like protein 1 (Homo sapiens) (Q07817 whole entry): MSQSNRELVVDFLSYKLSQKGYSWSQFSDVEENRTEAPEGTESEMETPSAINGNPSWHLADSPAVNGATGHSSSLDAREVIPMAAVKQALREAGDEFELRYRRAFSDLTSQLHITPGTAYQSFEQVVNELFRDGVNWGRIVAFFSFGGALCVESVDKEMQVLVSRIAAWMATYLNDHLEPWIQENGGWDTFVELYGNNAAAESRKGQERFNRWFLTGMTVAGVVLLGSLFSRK
Sequence of Apoptosis regulator Bcl-2 (Homo sapiens) (P10415 whole entry): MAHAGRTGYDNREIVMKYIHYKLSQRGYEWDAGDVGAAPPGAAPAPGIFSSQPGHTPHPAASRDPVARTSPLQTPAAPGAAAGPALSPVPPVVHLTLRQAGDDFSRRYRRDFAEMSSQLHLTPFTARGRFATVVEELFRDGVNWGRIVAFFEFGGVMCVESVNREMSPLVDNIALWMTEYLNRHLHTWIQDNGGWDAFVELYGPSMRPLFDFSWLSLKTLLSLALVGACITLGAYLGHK

As to `C=CC(=O)NCC1NC(=O)[C@@](C)(NC(C)=O)CCC/C=C/CCC[C@@](C)(C(=O)N[C@@H](CCC(=O)O)C(=O)N[C@@H](CC(C)C)C(=O)N[C@@H](CCCNC(=N)N)C(=O)N[C@@]2(C)CCC/C=C/CCC[C@@](C)(C(=O)N[C@@H](Cc3ccccc3)C(N)=O)NC(=O)[C@H](CC(=O)O)NC(=O)CNC(=O)[C@H]([C@@H](C)CC)NC2=O)NC(=O)[C@H](C)NC(=O)[C@H]([C@@H](C)CC)NC1=O` (stereo partly drawn) (Ac-[S5][ξDap](Acryloyl)IA[S5]ELR[S5]IGD[S5]F-NH2; staple (E) 1-5, 9-13), the outcome in experiment [1] was Active. The outcome in experiment [2], in [4] and in experiment [5] was inactive. The Ratio in [3] was found to be 16.2 mM⁻¹ s⁻¹. Besides, the Ki on Bcl-2-related protein A1 [6] was found to be 133 nM. Further, the IC50 (as a rule, the concentration that gives 50% inhibition) stood at 51.6 nM in [7] and 13.4 nM on Bcl-2-related protein A1 [8]. The Kinact in experiment [9] is 0.00224 s⁻¹.

Consider `C=CC(=O)NCC1NC(=O)[C@@](C)(NC(C)=O)CCC/C=C/CCC[C@@](C)(C(=O)N[C@@H](CCC(=O)O)C(=O)N[C@@H](CC(C)C)C(=O)N[C@@H](CCCNC(=N)N)C(=O)N[C@H]2CCCCNC(=O)C[C@@H](C(=O)N[C@@H](Cc3ccccc3)C(N)=O)NC(=O)[C@H](CC(=O)O)NC(=O)CNC(=O)[C@H]([C@@H](C)CC)NC2=O)NC(=O)[C@H](C)NC(=O)[C@H]([C@@H](C)CC)NC1=O` (stereo partly drawn) (Ac-[S5][ξDap](Acryloyl)IA[S5]ELRKIGDDF-NH2; staple (E) 1-5; lactam 9-13), for which the outcome in [1], in experiment [10] and in [11] was Active. Further, the outcome in experiment [2], in experiment [4] and in [5] was inactive. Besides, in [3], the Ratio worked out at 399 mM⁻¹ s⁻¹. The compound also registered a Ki at Bcl-2-related protein A1 [6] of 10 nM. For the same compound, the IC50 in [7] turned out to be 29.2 nM; at Bcl-2-related protein A1 [8] it was 6.6 nM. The Kinact in experiment [9] was found to be 0.00367 s⁻¹.

Turning to `C=CC(=O)NCC1NC(=O)[C@@H](NC(C)=O)CCCCNC(=O)C[C@@H](C(=O)N[C@@H](CCC(=O)O)C(=O)N[C@@H](CC(C)C)C(=O)N[C@@H](CCCNC(=N)N)C(=O)N[C@@]2(C)CCC/C=C/CCC[C@@](C)(C(=O)N[C@@H](Cc3ccccc3)C(N)=O)NC(=O)[C@H](CC(=O)O)NC(=O)CNC(=O)[C@H]([C@@H](C)CC)NC2=O)NC(=O)[C@H](C)NC(=O)[C@H]([C@@H](C)CC)NC1=O` (stereo partly drawn) (Ac-K[ξDap](Acryloyl)IADELR[S5]IGD[S5]F-NH2; lactam 1-5; staple (E) 9-13), in experiment [1], the outcome was Active. The result in [2], in [4] and in experiment [5] was inactive. The Ratio in [3] is 54 mM⁻¹ s⁻¹. Further, at Bcl-2-related protein A1 [6], the Ki worked out at 46.7 nM. The results for the IC50 (in [7]; at Bcl-2-related protein A1 [8]) were 108 nM and 20.4 nM, respectively. For the same compound, the Kinact in [9] stood at 0.00231 s⁻¹.

For the compound `C=CC(=O)NCC1NC(=O)[C@@H](NC(C)=O)CCCCNC(=O)C[C@@H](C(=O)N[C@@H](CCC(=O)O)C(=O)N[C@@H](CC(C)C)C(=O)N[C@@H](CCCNC(=N)N)C(=O)N[C@H]2CCCCNC(=O)C[C@@H](C(=O)N[C@@H](Cc3ccccc3)C(N)=O)NC(=O)[C@H](CC(=O)O)NC(=O)CNC(=O)[C@H]([C@@H](C)CC)NC2=O)NC(=O)[C@H](C)NC(=O)[C@H]([C@@H](C)CC)NC1=O` (stereo partly drawn) (Ac-K[ξDap](Acryloyl)IADELRKIGDDF-NH2; lactam 1-5, 9-13), in experiment [1], the result was Active. Further, the result in experiment [2], in [4] and in experiment [5] was inactive. In experiment [3], the Ratio was 118 mM⁻¹ s⁻¹. Moreover, the Ki at Bcl-2-related protein A1 [6] was 30.5 nM. For the same compound, the IC50 was 48 nM in experiment [7] and 6.5 nM at Bcl-2-related protein A1 [8]. In addition, the Kinact in [9] was found to be 0.00349 s⁻¹.

As for `CCC(=O)NCC1NC(=O)[C@@](C)(NC(C)=O)CCC/C=C/CCC[C@@](C)(C(=O)N[C@@H](CCC(=O)O)C(=O)N[C@@H](CC(C)C)C(=O)N[C@@H](CCCNC(=N)N)C(=O)N[C@H]2CCCCNC(=O)C[C@@H](C(=O)N[C@@H](Cc3ccccc3)C(N)=O)NC(=O)[C@H](CC(=O)O)NC(=O)CNC(=O)[C@H]([C@@H](C)CC)NC2=O)NC(=O)[C@H](C)NC(=O)[C@H]([C@@H](C)CC)NC1=O` (stereo partly drawn) (Ac-[S5][ξDap](Propionyl)IA[S5]ELRKIGDDF-NH2; staple (E) 1-5; lactam 9-13), the outcome in experiment [1] and in experiment [11] was inactive. Besides, the result in experiment [12] was Active.

With `CC[C@H](C)[C@H](NC(C)=O)C(=O)N[C@@H](Cc1c[nH]c2ccccc12)C(=O)N[C@H](C(=O)N[C@@H](C)C(=O)N[C@@H](CCC(N)=O)C(=O)N[C@@H](CCC(=O)O)C(=O)N[C@@H](CC(C)C)C(=O)N[C@@H](CCCNC(=N)N)C(=O)N[C@@]1(C)CCC/C=C/CCC[C@@](C)(C(=O)N[C@@H](Cc2ccccc2)C(=O)N[C@@H](CC(N)=O)C(=O)N[C@@H](C)C(=O)N[C@@H](Cc2ccc(O)cc2)C(=O)N[C@@H](Cc2ccc(O)cc2)C(=O)N[C@@H](C)C(=O)N[C@@H](CCCNC(=N)N)C(=O)N[C@@H](CCCNC(=N)N)C(N)=O)NC(=O)[C@H](CC(=O)O)NC(=O)CNC(=O)[C@H]([C@@H](C)CC)NC1=O)[C@@H](C)CC`, in the experiment with SK-MEL-28, the 50% inhibitory concentration (IC50) was 15700 nM.

As to `C=CC(=O)NCC1NC(=O)[C@@](C)(NC(C)=O)CCC/C=C/CCC[C@@](C)(C(=O)N[C@@H](CC(C)C)C(=O)N[C@@H](CC(C)C)C(=O)N[C@@H](CCCNC(=N)N)C(=O)N[C@H]2CCCCNC(=O)C[C@@H](C(=O)N[C@@H](Cc3ccccc3)C(N)=O)NC(=O)[C@H](CC(=O)O)NC(=O)CNC(=O)[C@H]([C@@H](C)CC)NC2=O)NC(=O)[C@H](C)NC(=O)[C@H]([C@@H](C)CC)NC1=O` (stereo partly drawn) (Ac-[S5][ξDap](Acryloyl)IA[S5]LLRKIGDDF-NH2; staple (E) 1-5; lactam 9-13), the result in experiment [9] was Active.

`C=CC(=O)NCC(NC(=O)[C@@H](NC(C)=O)[C@@H](C)CC)C(=O)N[C@H](C(=O)N[C@@H](C)C(=O)N[C@@H](CCC(N)=O)C(=O)N[C@@H](CCC(=O)O)C(=O)N[C@@H](CC(C)C)C(=O)N[C@@H](CCCNC(=N)N)C(=O)N[C@@]1(C)CCC/C=C/CCC[C@@](C)(C(=O)N[C@@H](Cc2ccccc2)C(N)=O)NC(=O)[C@H](CC(=O)O)NC(=O)CNC(=O)[C@H]([C@@H](C)CC)NC1=O)[C@@H](C)CC` (stereo partly drawn) (Ac-I[ξDap](Acryloyl)IAQELR[S5]IGD[S5]F-NH2; staple (E) 9-13): in experiment [1], the outcome was Active. Moreover, the outcome in experiment [2], in experiment [4] and in experiment [5] was inactive. For the same compound, the Ratio in experiment [3] came out at 9 mM⁻¹ s⁻¹. The Ki on Bcl-2-related protein A1 [6] worked out at 175 nM. The figures for the IC50 (in experiment [7]; on Bcl-2-related protein A1 [8]) were 162 nM and 54.6 nM, respectively. Also, the Kinact in experiment [9] turned out to be 0.00159 s⁻¹.

Turning to `C=CC(=O)NCC(NC(=O)[C@@H](NC(C)=O)[C@@H](C)CC)C(=O)N[C@H](C(=O)N[C@@H](C)C(=O)N[C@@H](CCC(N)=O)C(=O)N[C@@H](CCC(=O)O)C(=O)N[C@@H](CC(C)C)C(=O)N[C@@H](CCCNC(=N)N)C(=O)N[C@@]1(C)CCC/C=C/CCC[C@@](C)(C(=O)N[C@@H](Cc2ccccc2)C(=O)N[C@@H](CC(N)=O)C(=O)N[C@@H](C)C(=O)N[C@@H](Cc2ccc(O)cc2)C(=O)N[C@@H](Cc2ccc(O)cc2)C(=O)N[C@@H](C)C(=O)N[C@@H](CCCNC(=N)N)C(=O)N[C@@H](CCCNC(=N)N)C(N)=O)NC(=O)[C@H](CC(=O)O)NC(=O)CNC(=O)[C@H]([C@@H](C)CC)NC1=O)[C@@H](C)CC` (stereo partly drawn), in experiment [1], the outcome was Active. In experiment [3], the Ratio is 30 mM⁻¹ s⁻¹. The compound also had a Ki at Bcl-2-related protein A1 [6] of 81.6 nM. Also, the IC50 in [7] is 34.5 nM; on Bcl-2-related protein A1 [8], 13.5 nM. In addition, the Kinact in experiment [9] turned out to be 0.00239 s⁻¹.
